Screening data from PubChem.
L major viab – inhibitors of Leishmania major promastigote growth; Leishmania major promastigotes, resazurin fluorescence viability; inhibition, % at 10 µM; hit rate 9% among 200,000; AID 1063; in the data active = inhibition above about 50%;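 also: promastigotes grown with compound for 44 hours at 28 °C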
Diaphorase inh – counter-screen for diaphorase-based assays: diaphorase inhibitors and chemical oxidizers; AID 1217; inhibition, % at 20 µM; diaphorase resazurin-to-resorufin fluorescence, NADH, 16 min; bacterial (C. kluyveri) enzyme, not human; hit rate 0.69% among 190,000;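 active = primary screen inhibition at 20 µM above a set limit, cut at about 50% in these data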
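Benchmarks: positive control wells lacking NADH, neutral wells with DMSO only. System: bacterial diaphorase enzyme (C. kluyveri). Input: 0.14 U/mL diaphorase, enzyme working solution. Detection: resorufin fluorescence, excitation 544 nm, emission 590 nm. Times: 16-min room-temperature incubation before reading.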
ROMK primary – modulates human ROMK potassium channel activity; B-score at 10 µM; hit rate 2% among 130,000; Tet-inducible ROMK, thallium flux fluorescence; actives lie on both sides; P48048;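 active = signal ratio slope over the read window, or its plate-corrected B-score, at least 3 SD from the plate mean, either direction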;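 also: B-score of the F/F0 ratio slope over 7 to 12 s after thallium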
KCC2 mod – modulators of human KCC2 chloride dependent transport; hit rate 2.2% among 190,000; KCC2 cells, thallium flux FluoZin-2 fluorescence; AID 1456; Q9H2X9; B-score of Tl+ flux slope (higher = more flux/activation; lower = inhibition) at 10 µM;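 active = thallium flux slope and its plate-corrected score both differing from the plate sample mean at a set confidence after two filtering rounds, in either direction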;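 also: slope of fluorescence scaled to starting intensity during 10 to 20 s after thallium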
Target sequence (Q9H2X9 whole entry, looked up): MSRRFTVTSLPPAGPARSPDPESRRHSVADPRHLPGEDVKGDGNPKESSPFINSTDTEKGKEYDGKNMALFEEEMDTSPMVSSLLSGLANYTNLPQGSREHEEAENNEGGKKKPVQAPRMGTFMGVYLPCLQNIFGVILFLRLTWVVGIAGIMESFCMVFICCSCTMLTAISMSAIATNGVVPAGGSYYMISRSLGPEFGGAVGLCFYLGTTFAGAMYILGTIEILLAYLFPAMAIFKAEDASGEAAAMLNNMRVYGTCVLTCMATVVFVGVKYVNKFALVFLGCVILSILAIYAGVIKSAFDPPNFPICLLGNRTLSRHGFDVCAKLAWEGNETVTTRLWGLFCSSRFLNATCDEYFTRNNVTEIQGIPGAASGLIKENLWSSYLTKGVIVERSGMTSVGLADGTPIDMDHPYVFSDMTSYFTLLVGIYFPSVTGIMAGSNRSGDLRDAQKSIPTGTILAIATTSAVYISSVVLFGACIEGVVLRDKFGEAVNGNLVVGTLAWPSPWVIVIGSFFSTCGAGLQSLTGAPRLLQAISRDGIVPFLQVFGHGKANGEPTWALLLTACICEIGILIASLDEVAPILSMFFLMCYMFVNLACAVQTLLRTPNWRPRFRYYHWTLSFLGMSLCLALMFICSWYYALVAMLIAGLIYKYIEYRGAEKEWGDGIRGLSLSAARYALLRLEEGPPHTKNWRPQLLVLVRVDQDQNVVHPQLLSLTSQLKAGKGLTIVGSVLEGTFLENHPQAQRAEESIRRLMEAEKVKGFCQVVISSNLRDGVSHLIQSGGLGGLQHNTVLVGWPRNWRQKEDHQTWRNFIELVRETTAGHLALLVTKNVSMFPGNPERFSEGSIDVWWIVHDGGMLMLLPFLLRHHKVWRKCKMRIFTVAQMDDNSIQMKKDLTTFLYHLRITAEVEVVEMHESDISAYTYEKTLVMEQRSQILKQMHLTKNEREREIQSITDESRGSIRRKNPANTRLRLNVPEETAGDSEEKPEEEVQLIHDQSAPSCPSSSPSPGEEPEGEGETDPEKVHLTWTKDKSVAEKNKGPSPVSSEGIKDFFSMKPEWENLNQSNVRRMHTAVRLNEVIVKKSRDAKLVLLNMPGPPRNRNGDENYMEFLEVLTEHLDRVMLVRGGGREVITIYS
WT yeast gro inh – growth inhibition of WT yeast, mitochondrial fusion screen | mitochondrial fusion phenotypic screen, WT strain | inhibition, % at 10 µM | hit rate 2.1% among 190,000 | AID 1362; in the data active = inhibition above about 58%; tested in S. cerevisiae
Diaph act CS – diaphorase activation or chemical reduction counter-screen; Diaphorase/resazurin coupled assay, resorufin fluorescence, 16 min; hits give high values; 1 = vehicle wells, 0 = NADH-free wells; activation factor at 20 µM; hit rate 0.005% among 190,000;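 active = diaphorase activity raised at least twofold by the compound at 20 µM; inactive = activation factor below 2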
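Material: Clostridium kluyveri diaphorase, purified enzyme; Quantity: enzyme 0.07 U/mL final; Medium: HEPES pH 7.4 buffer with MgCl2 and Tween 20; Dosing: single compound dose of 20 µM, 1% DMSO final; Schedule: 16 min reaction at room temperature; Measured by: red resorufin fluorescence at 544/590 nm excitation/emission.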
Of the large screens only hits and unclear results are named; the others gave an inactive call. Hits are enriched below; roughly 12% of the tested compounds scored in any of these assays.

CCOc1ccc(S(=O)(=O)N(CC(=O)N/N=C/c2ccc(-c3ccc([N+](=O)[O-])cc3)o2)c2ccccc2)cc1	Diaphorase inh 62
COCCNCCCOc1ccc(Br)cc1Cl	L major viab 81
CCOC(=O)N1CCN(CC(O)COCc2ccc(OC)c(OC)c2)CC1 (centres undefined)	none
Cc1noc2ncnc(Sc3ccccc3Cl)c12	L major viab 80, WT yeast gro inh 99 (no result: KCC2 mod)
COC(=O)/C(=C\Nc1ccccc1N)c1ncc(C(F)(F)F)cc1Cl	none (no result: ROMK primary)
O=C(Nc1ccc(F)cc1)C1CCC(N2C(=O)c3ccccc3C2=O)CC1 (centres undefined)	none
Cn1c(=O)oc2cc(S(=O)(=O)Nc3ccc4c(c3)OCCO4)ccc21	L major viab 62.7
O=C(COC(=O)/C=C/c1ccccc1Cl)NC(=O)Cc1ccccc1	none (no result: ROMK primary)
Cc1ccc(-c2csc3nc4c5ccccc5c(NCCCN(C)C)nn4c(=O)c23)cc1	L major viab 101
S=C(Nc1ccc(Cl)cc1)c1nc2ccccc2[nH]1	L major viab 88, KCC2 mod 30
Cc1cccc(OCCCCCNCCO)c1	L major viab 99.0 (no result: KCC2 mod)
Fc1ccccc1CSc1nc2ccccc2[nH]1	L major viab 90.8
Cc1ccc(S(=O)(=O)N2CCOCC2)cc1C(=O)N1c2ccccc2Sc2ccccc21	L major viab 99
O=C(O)CN1C(=O)Nc2ccc(Br)cc2C1c1ccccc1 (centres undefined)	none (no result: ROMK primary)
COc1ccc(C2CC(c3ccc4ccccc4c3OC(C)=O)=NN2C(C)=O)cc1 (centres undefined)	none (no result: L major viab, Diaphorase inh, ROMK primary, WT yeast gro inh, Diaph act CS)
c1ccc(-c2oc3ncnc(NCCCn4ccnc4)c3c2-c2ccccc2)cc1	L major viab 100.0, WT yeast gro inh 72.5 (no result: KCC2 mod)
CC1Oc2ccccc2C=C1/C=N\NC(=O)c1cccnc1 (centres undefined)	none (no result: L major viab, Diaphorase inh, WT yeast gro inh, Diaph act CS)
CCOC(=O)c1c2ccc(OCC(=O)N/N=C/c3ccc(C)cc3)cc2n2ccccc12	Diaphorase inh 61 (no result: ROMK primary, KCC2 mod)
COC(=O)c1ccc(-n2c(C)cc(C(=O)COC(=O)CNS(=O)(=O)c3ccc(C)cc3)c2C)cc1	none
O=C(NC(=S)NC1CCCCCC1)c1cncc(Br)c1	L major viab 61.4, KCC2 mod 48.3
CCCCN(CCCC)C(=O)C[n+]1cccc(/C=N/O)c1	none
COc1cc(/C=N/OCC(=O)NC2CCCCC2C)ccc1OCc1ccc(Cl)cc1 (centres undefined)	L major viab 83
CCOC(=O)c1c(C)sc2c1N(C(=O)CN1CCOCC1)c1cc(Cl)ccc1S2	Diaphorase inh 57 (no result: ROMK primary, KCC2 mod)
O=C(c1ccco1)N1CCN(C(=O)c2cc(-c3ccccc3)nc3ccccc23)CC1	none (no result: ROMK primary)
O=C(O)CCCSc1nccn1-c1ccccc1	none
O=C(c1cc2nc(-c3ccccc3)cc(-c3ccccc3)n2n1)N1CCCC1	none
COC(=O)C1=NN(c2ccccc2)C2(S1)S/C(=C\c1ccccc1)C(=O)N2c1ccccc1 (centres undefined)	none
CCOc1ccc(C(=O)Nc2c3c(nn2-c2ccc(F)cc2)CS(=O)C3)cc1 (centres undefined)	none
CCOc1cc(CNc2nn[nH]n2)ccc1OCC(=O)NC(C)(C)C	none
Cn1ccnc1SCC(=O)c1ccc(Br)cc1	WT yeast gro inh 67 (no result: ROMK primary, KCC2 mod)
COC(=O)c1sc2ccccc2c1NC(=O)c1ccc(S(=O)(=O)N2CCC(C)CC2)cc1	none (no result: ROMK primary)
COc1ccc(NC(=O)Cn2nnc(C(N)=O)c2N)c(OC)c1	none (no result: ROMK primary)
COC(=O)C1CC(O)CN1C(=O)Nc1ccccc1 (centres undefined)	none
C=CCNc1nc(C(=O)OCC)nc2ccccc12	none
Cn1c(=O)cc(SCC(=O)N2CCN(c3ccccc3)CC2)c2ccccc21	none (no result: ROMK primary, KCC2 mod)
CC1(C)C2CCC1(C)C(OCC[N+](C)(C)CC(=O)OC1CCCCC1)C2 (centres undefined)	L major viab 100 (no result: ROMK primary)
c1ccc(Cn2c(-c3ccccc3)nc3nc4ccccc4nc32)cc1	L major viab 84
CCOC(=O)c1sc(NC(=O)C2CCC2)cc1C	none
CC(=O)c1ccc(NC(=O)Nc2cccc(Cl)c2)cc1	WT yeast gro inh 72.3 (no result: KCC2 mod)
COc1ccc(-c2csc(NC3=NCCCCC3)n2)cc1	L major viab 88
Cc1cccc(N2C(=O)c3cccc4c(N5CCCCC5)c([N+](=O)[O-])cc(c34)C2=O)c1C	L major viab 89
CCOC(=O)c1c(NC(C)=O)sc2c(OCC(O)CN(CC)CC)c(Br)ccc12 (centres undefined)	L major viab 100.4
COC(=O)CCN(C(=O)c1ccc([N+](=O)[O-])cc1)c1ccccn1	none (no result: L major viab, Diaphorase inh, WT yeast gro inh, Diaph act CS)
Cc1ccc(-n2cc(-c3ccccc3)c3c(N4CCOCC4)ncnc32)cc1	WT yeast gro inh 71.5
Cc1ccc(-n2[nH]c3c4c(ccc3c2=O)C(=O)c2ccccc2C4=O)cc1	none (no result: ROMK primary)
O=Nc1c(O)n(Cc2cccc(Cl)c2)c2ccccc12	WT yeast gro inh 67 (no result: ROMK primary)
C=CCN(CC=C)S(=O)(=O)c1ccc(NC(=S)NC(=O)Cc2ccc(OC)cc2)cc1	L major viab 61.5 (no result: KCC2 mod)
CCn1c(SCC(=O)c2cc(C)n(-c3ccc(C(=O)OC)cc3)c2C)nnc1-c1cccnc1	L major viab 71 (no result: ROMK primary)
Cc1ccc(Cl)cc1NC1=NC(=S)N(C(C)C)C12CCCCC2	none (no result: ROMK primary)
Cc1c(C(=O)N2CCOCC2)cc(C(C)(C)C)n1-c1ccccc1	none (no result: L major viab, Diaphorase inh, ROMK primary, WT yeast gro inh, Diaph act CS)
N#C/C(=C(/O)c1ccco1)c1nc2ccccc2s1	none (no result: ROMK primary)
COc1ccccc1OCC(=O)OCC(=O)Nc1sccc1C(N)=O	L major viab 53
CCN(CC)c1ccc(C(=O)NC(=S)N2CCN(Cc3ccc4c(c3)OCO4)CC2)cc1	ROMK primary -3.3, KCC2 mod 17
Cc1cc(OC(C)C)nc(NCc2ccccc2)n1	none (no result: ROMK primary)
CCCOc1c(Br)cc(C2C3=C(CCCC3=O)N(CC)C3=C2C(=O)CCC3)cc1OC	none
O=C(Nc1ccc(Oc2cccnc2)cc1)c1cccc([N+](=O)[O-])c1	none
O=C(CNC(=O)c1ccc(S(=O)(=O)N2CCCC2)cc1)N/N=C/c1c(Cl)cccc1Cl	L major viab 83
CCOCCCNC(=O)NC12CC3CC(CC(C3)C1)C2	WT yeast gro inh 58 (no result: ROMK primary)
CC(=O)c1ccc(OCC(O)CN2CCC(C)CC2)cc1 (centres undefined)	L major viab 87.5 (no result: ROMK primary, KCC2 mod)
CCN1CCN(c2ccc(NC(=O)c3ccccc3F)cc2Cl)CC1	L major viab 75
CC(C)CNC(=O)N1c2ccccc2Sc2ccccc21	none (no result: L major viab, Diaphorase inh, ROMK primary, WT yeast gro inh, Diaph act CS)
Cc1nc2ccccc2c(=O)n1/N=C/c1ccccc1O	none (no result: L major viab, Diaphorase inh, WT yeast gro inh, Diaph act CS)
Cn1c(CN2CCN(CCO)CC2)c(C#N)c2ccccc21	none (no result: L major viab, Diaphorase inh, WT yeast gro inh, Diaph act CS)
CCn1c(C)nc2cc(C(=O)NNC(=O)c3ccc(Cl)nc3)ccc21	none
Cc1cn(C(=O)C(C)N2C(=O)c3ccccc3C2=O)c(C)n1 (centres undefined)	none (no result: KCC2 mod)
CCC1(C)COC(C)(CC(=O)NNC(=O)Nc2ccccc2)OC1 (centres undefined)	none (no result: KCC2 mod)
N/C(=N\c1nc2c(c(=O)[nH]1)CCC2)Nc1ccccc1C(F)(F)F	none (no result: ROMK primary, KCC2 mod)
